Activity calls are given as the source filed them. No cut-off for these calls is given here.
How the values were obtained:
[1] = target: T1, Thymidylate kinase (Homo sapiens) (UniProt P23919); assay: Binding affinity to GST-tagged human TMPK expressed in Escherichia coli BL21 assessed as formation of disulfide bonds with Cys residues incubated for 30 mins at 25 degC in presence of trypsin by LC-MS/MS analysis
T1 sequence (whole entry): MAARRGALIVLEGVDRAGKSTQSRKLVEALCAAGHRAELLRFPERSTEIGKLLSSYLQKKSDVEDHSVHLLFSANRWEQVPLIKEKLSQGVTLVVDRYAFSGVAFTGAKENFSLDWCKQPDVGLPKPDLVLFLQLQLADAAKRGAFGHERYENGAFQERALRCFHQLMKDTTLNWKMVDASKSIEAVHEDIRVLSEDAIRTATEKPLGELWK
Summary of the method: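 hTMPK incubated with compound (20 μL of 10 mM DMSO stock in 1 mL PBS pH 7.4), 25 °C, 30 min. DTNB served as positive control and DMSO as negative control. Excess compound removed by dialysis against water. Digested with trypsin (1:50 w/w), 37 °C, 12 h, without denaturation or DTT reduction. Peptides analysed by nanoLC-ESI-MS/MS.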

[2] = Inhibition of tyrosine kinase activity in protein samples from human MDA-MB-231 cells using TK substrate incubated for 30 mins; assay type: cell-based; details: MDA-MB-231, 0.5 h
Summary of the method: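 Tyrosine kinase immunoprecipitated from MB-231 cell protein extracts and suspended in kinase solution with 10 mM 2-mercaptoethanol. Diluted enzyme mixed with compound (from 5 mM aqueous dilution) and ATP on substrate-coated wells, 37 °C, 30 min. Phosphotyrosine detected with anti-phosphotyrosine (PY20)-HRP and HRP substrate, stopped with H2SO4, absorbance read at 450 nm.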

[3] = target: T1, Thymidylate kinase (Homo sapiens); assay: Inhibition of GST-tagged human TMPK expressed in Escherichia coli BL21 incubated for 20 mins by NADH-coupled colorimetric assay
Summary of the method: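 Purified hTMPK at 25 °C in 100 mM Tris-HCl pH 7.5, 100 mM KCl, 10 mM MgCl2, 500 μM ATP, 250 μM TMP/CMP. Coupling mix: 500 μM phosphoenolpyruvate, 250 μM NADH, pyruvate kinase (4 units) and lactate dehydrogenase (5 units). NADH change read at 340 nm after 20 min.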

[4] = target: T1, Thymidylate kinase (Homo sapiens); assay: Inhibition of GST-tagged human TMPK expressed in Escherichia coli BL21 at 2 uM incubated for 10 mins by luciferase-coupled TMPK assay
Thymidylate kinase = target: T2, Thymidylate kinase (Homo sapiens, UniProt P23919); assay: Inhibition of GST-tagged human TMPK expressed in Escherichia coli BL21 incubated for 10 mins by luciferase-coupled TMPK assay
T2 sequence (P23919 whole entry): T1 sequence (whole entry)
Summary of the method: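 Purified hTMPK (10 μL of 0.1 μg/μL) and compound (10 μL of 10 μM, diluted from 10 mM DMSO stock) added to 100 mM Tris-HCl pH 7.5, 100 mM KCl, 10 mM MgCl2, 5 μM ATP, 100 μM dTMP. Reaction run 10 min at 25 °C. Remaining ATP read by CellTiter-Glo luminescence. IC50 from triplicate independent experiments.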

[5] = Cytotoxicity in IL-3-dependent mouse 32D cells expressing Bcr-Abl after 3 days by WST-1 assay; assay type: functional, cell-based; details: 72 h
[6] = Cytotoxicity in mouse 32D cells after 3 days by WST-1 assay; assay type: cell-based; details: 72 h, time 3 day
[7] = target: T1, Thymidylate kinase (Homo sapiens); assay: Binding affinity to GST-tagged human TMPK expressed in Escherichia coli BL21 assessed as binding constant for compound to protein 1:1 stoichiometry by ITC analysis
Summary of the method: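 ITC in PBS pH 7.4 with 50% glycerol at 298 K, stirring at 1000 rpm. Compound (1.228 mM) injected into hTMPK (0.0817 mM): a first 0.5 μL injection, then 2 μL injections at 4-min spacing. Fitted for stoichiometry, association constant, ΔH and ΔS.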

[8] = target: T1, Thymidylate kinase (Homo sapiens); assay: Binding affinity to ATP binding site of GST-tagged human TMPK expressed in Escherichia coli […] assessed as mass shift of labeled peptides in presence of trypsin by LC-MS/MS analysis
Summary of the method: (§1)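 Purified hTMPK (from GST fusion in E. coli […], thrombin-cleaved) preincubated with biotin-arylazide photoprobe in PBS pH 7.4, 25 °C, 30 min, then irradiated with 254-nm UV light three times for 1 min each. Protein denatured in 6.5 M urea, reduced with DTT and alkylated with iodoacetamide. Digested with trypsin (1:50 w/w) or chymotrypsin (1:100 w/w), 37 °C, 16 h. Peptides analysed by nanoLC-ESI-MS/MS, with or without monomeric avidin enrichment.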

[9] = target: T1, Thymidylate kinase (Homo sapiens); assay: Binding affinity to GST-tagged human TMPK expressed in Escherichia coli BL21 pre-incubated for 30 mins at 25 degC followed by UV irradiation by HRP based Western blot analysis
Summary of the method: (§2)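 Photoprobe (6.8 μL of 3 mM DMSO stock) and purified hTMPK incubated in 1 mL PBS pH 7.4 with protease inhibitor cocktail, 25 °C, 30 min. Irradiation where applied: 254-nm UV, three 1-min exposures. Samples boiled in SDS sample buffer and run on 12% SDS-PAGE. Transferred to PVDF, probed with streptavidin-HRP, detected by chemiluminescence.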

[10] = target: T1, Thymidylate kinase (Homo sapiens); assay: Binding affinity to GST-tagged human TMPK expressed in Escherichia coli BL21 pre-incubated for 30 mins at 25 degC followed by absence of irradiation by HRP based Western blot analysis; summary of the method: as §2
[11] = target: T1, Thymidylate kinase (Homo sapiens); assay: Binding affinity to ATP binding site of GST-tagged human TMPK expressed in […] assessed as mass shift of labeled peptides in presence of chymotrypsin by LC-MS/MS analysis; summary of the method: as §1
Candida = assay: Inhibition of Candida Cdc8 incubated for 10 mins in presence of [gamma-32P]ATP by 32P-phosphate transfer assay
Summary of the method: (§3)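 hTMPK (0.2 μg) or Candida Cdc8 (0.02 μg; GST fusion from E. coli BL21, purified similarly). Compound preincubated 10 min, then enzyme added to 0.05 μM [γ-32P]ATP, 50 μM ATP and 50 μM dTMP in 100 mM Tris-HCl, 100 mM KCl, 10 mM MgCl2. Stopped by heating. Products separated by PEI-cellulose TLC (2 M acetic acid/0.5 M LiCl), and 32P-dTDP spots counted by scintillation.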

[12] = target: T1, Thymidylate kinase (Homo sapiens); assay: Inhibition of GST-tagged human TMPK expressed in Escherichia coli BL21 incubated for 10 mins in presence of [gamma-32P]ATP by 32P-phosphate transfer assay; summary of the method: as §3

O=c1c2ccccc2sn1-c1ccccc1
Activity [1]: Active

CC(C)(C)OC(=O)N1CCN(C(=O)Cn2sc3ncccc3c2=O)CC1
IC50 [2]: > 100 µM | inhibition [3]: Active | inhibition [4]: 91.3% | IC50 (Thymidylate kinase): 0.47 µM | EC50 [5]: 1.4 µM | Activity [6]: Non-Toxic

CC(C)(C)OC(=O)N1CCN(C(=O)Cn2sc3ccccc3c2=O)CC1
IC50 [2]: > 100 µM | inhibition [3]: Active | inhibition [4]: 91.3% | IC50 (Thymidylate kinase): 0.35 µM | EC50 [5]: 0.65 µM | Activity [6]: Non-Toxic

CCOC(=O)N1CCN(C(=O)COc2nsc3cc(C)cc(C)c23)CC1
inhibition [4]: inactive

CC(C)(C)OC(=O)N1CCN(C(=O)COc2nsc3ncccc23)CC1
inhibition [4]: inactive

CCOC(=O)N1CCN(C(=O)CCCn2sc3ccccc3c2=O)CC1
inhibition [4]: 7%

Cc1cc(C)c2c(=O)n(CC(=O)N3CCNCC3)sc2n1
inhibition [4]: 73.4% | K [7]: 127000 M⁻¹

[N-]=[N+]=Nc1ccc2c(=O)n(CC(=O)N3CCN(CCOCCOCCOC(=O)CCCC[C@@H]4SC[C@@H]5NC(=O)N[C@@H]54)CC3)sc2c1
IC50 [2]: > 100 µM | Activity [8]: 648 Da | Activity [9]: Active | Activity [10]: inactive | inhibition [4]: 86.9% | Activity [11]: 422 Da

O=c1c2ccccc2sn1-c1ccc(F)c(Cl)c1
inhibition [4]: < 2%

CCOC(=O)N1CCN(C(=O)Cn2sc3ccccc3c2=O)CC1
inhibition [4]: 70%

CC(C)(C)OC(=O)N1CCN(C(=O)COc2nsc3ccccc23)CC1
inhibition [4]: inactive

Cc1cc(C)c2c(=O)n(CC(=O)N3CCN(C(=O)OC(C)(C)C)CC3)sc2n1
inhibition [4]: 76.3%

O=C(O)c1cc(SSc2ccc([N+](=O)[O-])c(C(=O)O)c2)ccc1[N+](=O)[O-]
Activity [1]: Active

CCOC(=O)N1CCN(C(=O)Cn2sc3nc(C)cc(C)c3c2=O)CC1
inhibition (Candida): inactive | IC50 [2]: > 100 µM | Activity [1]: inactive | inhibition [3]: Active | inhibition [4]: 70% | IC50 (Thymidylate kinase): 1.65 µM | inhibition [12]: Active | EC50 [5]: 0.88 µM | Activity [6]: Non-Toxic

— ChEMBL document CHEMBL4680087, “Chemical Inhibition of Human Thymidylate Kinase and Structural Insights into the Phosphate Binding Loop and Ligand-Induced Degradation” (J Med Chem, 2016)
